Most compounds without a hit are left out; they make up all but 1.5% or so of the library.
GASC-1 inh = blocks human GASC-1 demethylase activity. GST-JMJD2C(1-420) H3K9me3 demethylation, DELFIA europium. inhibition, % at 2.35 µM. hit rate 0.069% among 330,000;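 active = more than half of a compound's replicate wells show inhibition beyond 50%, single wells judged on their own value; inconclusive = some, but no more than half, of replicates pass 50% inhibition; inactive = no replicate passes 50% inhibition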;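 note: signal counts dimethyl H3K9 product captured on neutravidin plate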
Target sequence (Q9H3R0 1-420 limits assumed): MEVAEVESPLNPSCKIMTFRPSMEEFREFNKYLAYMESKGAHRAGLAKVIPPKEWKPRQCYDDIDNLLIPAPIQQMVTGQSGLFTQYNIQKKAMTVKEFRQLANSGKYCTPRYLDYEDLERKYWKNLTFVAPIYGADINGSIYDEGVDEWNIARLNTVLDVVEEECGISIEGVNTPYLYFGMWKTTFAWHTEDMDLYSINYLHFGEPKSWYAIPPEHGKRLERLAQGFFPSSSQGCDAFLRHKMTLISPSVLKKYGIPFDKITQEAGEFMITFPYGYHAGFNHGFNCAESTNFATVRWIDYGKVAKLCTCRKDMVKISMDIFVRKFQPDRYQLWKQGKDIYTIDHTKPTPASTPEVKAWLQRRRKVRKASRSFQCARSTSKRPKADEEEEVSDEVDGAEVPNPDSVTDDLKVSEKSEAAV
GalR3 antag = human GalR3 antagonism; O60755; HEK293 GalR3-CNG cAMP membrane potential fluorescence; galR3 body fused to GalR1 C-terminus; inhibition, % at 3 µM; hit rate 0.44% among 360,000;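 active = inhibition above the screen-wide average plus 3 SD, cut at about 13% in these data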;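 note: forskolin and galanin both at EC90 stimulate the cells; cAMP rise reported by CNG channel membrane potential dye signal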
697 NFkB inh = lowers PMA/ionomycin-induced NF-kB signal in 697 B cells | 697 B-cell NF-kB luciferase reporter, 16 h | inhibition, % at 4 µM | hit rate 0.33% among 330,000; in the data active = inhibition above about 35%
Jurkat NFkB inh = lowers PMA/ionomycin-induced NF-kB signal in Jurkat cells; PMA/ionomycin-induced NF-kB luciferase reporter, luminescence; inhibition, % at 4 µM; hit rate 0.53% among 330,000; AID 435003; in the data active = inhibition above about 50%
NR2E3 ag-1 = agonists of human NR2E3 nuclear receptor; inhibition of corepressor binding, % at 3.98 µM; AID 602229; hit rate 0.35% among 360,000; CHO-S Gal4-NCOR/VP16-NR2E3 two-hybrid, luciferase;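 active = inhibition above the mean of all tested compounds plus 3 SD, cut at about 70% in these data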;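 note: higher means lower luciferase signal from less NR2E3 corepressor binding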
NR2E3 ag-2 = agonists of human nuclear receptor NR2E3; Q9Y5X4; GST-NR2E3/biotin-RetCOR TR-FRET, 1536-well; inhibition of corepressor binding, % at 4.78 µM; hit rate 0.12% among 320,000; AID 2300;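 active = percent inhibition above the cutoff of mean plus 3 SD of all tested compounds, set per screening campaign, cut at about 20% in these data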
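Test system: GST-NR2E3 and biotin-RetCOR proteins | Quantity: 1.35 nM GST-tagged NR2E3 final | Medium: Tris pH 7.5 | Also added: 7 nM biotin-RetCOR | Dosing: Compound at 4.8 µM, single dose | Timing: 5 h at 4 °C | Detection: Time-resolved FRET | Read-out basis: Percent inhibition | Benchmarks: Biotin wells as high control, 0.6% DMSO wells as low control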
697 NFkB conf = lowers PMA/ionomycin-induced NF-kB signal in 697 B cells; 697 B-cell NF-kB luciferase, 16 h; shares compounds with 697 NFkB inh; hit rate 35% among 2,000; inhibition, % at 4 µM; AID 449746; in the data active = inhibition mostly above about 28%, no sharp cut-off; inactive = mostly below about 22%
Hits are given with their value; . = inactive; ? = inconclusive; / = not tested or not shown.

SMILES | GASC-1 inh | GalR3 antag | 697 NFkB inh | Jurkat NFkB inh | NR2E3 ag-1 | NR2E3 ag-2 | 697 NFkB conf
O=C(c1ccoc1)N1CCC2(CC1)Oc1ccc(F)cc1C(=O)C21CC(c2ccc(Cl)cc2)=NO1 (configuration not stated) | . | . | 36 | . | . | . | .
Clc1ccc(-n2ncc3c(NCc4ccccn4)ncnc32)cc1 | . | . | . | . | . | . | /
CCN(CC)c1ccc(/C=N/NC(=O)c2cccc(S(=O)(=O)N3CCOCC3)c2)cc1 | . | . | . | . | . | . | /
O=c1[nH]c(SCc2ccc(OC(F)(F)F)cc2)nc2c1CCC2 | / | . | / | / | . | / | /
CCN1C(=O)c2cccc3c(S(=O)(=O)NCC4CCCO4)ccc1c23 (configuration not stated) | . | . | 37 | . | . | . | 59
CN(CC(=O)Nc1cccc(F)c1)C(=O)c1cccc(S(=O)(=O)N2CCN(Cc3ccccc3)CC2)c1 | / | . | / | / | . | / | /
CCCCCCCCN1C(=O)[C@@H](CC(=O)NCCC(C)C)C[C@@]2(C(=O)OC)C1=C[C@H](C1CCCC1)O[C@@H]2C | / | . | / | / | / | / | /
OC(c1ccc(-c2ccccc2)cc1)c1ncc(-c2ccccc2F)[nH]1 (configuration not stated) | / | . | / | / | . | / | /
Cc1c(/N=C(\[O-])Nc2ccc(Br)cc2)sn[n+]1C | . | . | . | . | . | . | .
CC1(C)CC(=O)C(N=Nc2cccc(S(=O)(=O)N3CCOCC3)c2)=C(O)C1 | . | . | 38 | . | . | . | .
CCn1cc(C(=O)O)c(=O)c2cnc(N3CCN(C(=S)NC(=O)c4ccc(Cl)cc4)CC3)nc21 | . | / | 38.0 | . | / | . | .
COc1ccc(/C=N\NC(=O)COc2ccccc2Cl)cc1Cn1nc(C)cc1C | . | . | . | . | . | . | /
CCN(C1CCCCC1)S(=O)(=O)c1cc2c3c(c1)CCN3C(=O)CC2 | . | . | . | . | . | . | /
Cc1ccc(/C=C/c2nc3ccccc3c(=O)[nH]2)cc1 | . | . | . | . | . | . | .
Cc1cccc(NC(=O)CNC(=O)[C@@H](Cc2ccccc2)NC(=O)[C@H]2O[C@@H](n3ccc(N)nc3=O)[C@H](O)[C@@H]2O)c1C | / | . | / | / | / | / | /
CC(=O)Nc1ccc(NS(=O)(=O)c2ccc(-c3cnc(C4CC4)o3)cc2)cc1 | . | . | . | . | . | . | /
CSc1ccccc1C(=O)Nc1ccc2c(c1)CCC2 | . | . | . | . | . | . | /
OC(c1ccccc1)(c1ccc(F)cc1)C(c1ccccc1)N1CCOCC1 (configuration not stated) | . | / | . | . | . | . | /
CCOc1ccc(N2C(=O)C3ON(c4ccccc4)C(c4cccs4)C3C2=O)cc1 (configuration not stated) | . | . | . | . | . | . | /
CC(C)(C)OC(=O)C[C@H]1C/C=C\C[C@H](CC(=O)NCCO)C(=O)NC[C@H](c2ccccc2)OC1=O | . | . | . | . | . | / | /
Cc1ccccc1-c1cn(-c2ccccc2)c(=S)[nH]1 | . | . | . | . | . | . | /
Cc1cc(C)c2c(c1)CC(C)(C)CC2=O | / | . | / | / | . | / | /
O=C(NC1CCCCC1)c1ccc([N+](=O)[O-])o1 | . | / | . | . | . | . | /
Cc1ccccc1NC(=O)/C(C#N)=C\c1cc(C)n(-c2ccc(C(=O)O)cc2)c1C | . | . | 39.7 | . | . | . | .
COCCNC(=O)c1cnn2c(C(F)F)cc(-c3ccc(C)cc3)nc12 | . | . | . | . | . | . | /
SMILES | GASC-1 inh | GalR3 antag | 697 NFkB inh | Jurkat NFkB inh | NR2E3 ag-1 | NR2E3 ag-2 | 697 NFkB conf
COc1ccc(-c2nn(-c3ccccc3)cc2/C=C(\C#N)C(N)=O)cc1[N+](=O)[O-] | . | . | 38 | . | . | . | .
Cc1ccc(S(=O)(=O)CCC(=O)OCc2nnc(-c3ccc([N+](=O)[O-])cc3)o2)cc1 | / | . | / | / | . | / | /
O=C(Nc1nc2ccccc2[nH]1)c1cccs1 | . | . | . | . | . | . | /
c1ccc2nc(-c3nc4ccccc4[nH]3)ccc2c1 | . | . | . | . | . | . | .
COc1cc2ccc(-c3ccc4ccccc4n3)cc2cc1OC | / | . | / | / | . | / | /
CCCOc1ccc(NC(=O)C(=O)NCCCn2ccnc2)cc1 | . | . | 56 | . | . | . | 53
CCn1c(=O)c2cc(C(=O)NCCN3CCOCC3)sc2c2ccccc21 | . | / | . | . | . | . | /
O=c1cc(-c2ccc(F)cc2F)[nH]c2ccccc12 | . | / | . | . | / | . | /

High-throughput results from PubChem BioAssay.
